Assay results from different studies.
Protocols differ between the studies behind these lines.
Target: Serine/threonine-protein kinase tousled-like 1 (TLK1, Homo sapiens, UniProt Q9UKI8)
Sequence (Q9UKI8 1-766, as in one of the studies): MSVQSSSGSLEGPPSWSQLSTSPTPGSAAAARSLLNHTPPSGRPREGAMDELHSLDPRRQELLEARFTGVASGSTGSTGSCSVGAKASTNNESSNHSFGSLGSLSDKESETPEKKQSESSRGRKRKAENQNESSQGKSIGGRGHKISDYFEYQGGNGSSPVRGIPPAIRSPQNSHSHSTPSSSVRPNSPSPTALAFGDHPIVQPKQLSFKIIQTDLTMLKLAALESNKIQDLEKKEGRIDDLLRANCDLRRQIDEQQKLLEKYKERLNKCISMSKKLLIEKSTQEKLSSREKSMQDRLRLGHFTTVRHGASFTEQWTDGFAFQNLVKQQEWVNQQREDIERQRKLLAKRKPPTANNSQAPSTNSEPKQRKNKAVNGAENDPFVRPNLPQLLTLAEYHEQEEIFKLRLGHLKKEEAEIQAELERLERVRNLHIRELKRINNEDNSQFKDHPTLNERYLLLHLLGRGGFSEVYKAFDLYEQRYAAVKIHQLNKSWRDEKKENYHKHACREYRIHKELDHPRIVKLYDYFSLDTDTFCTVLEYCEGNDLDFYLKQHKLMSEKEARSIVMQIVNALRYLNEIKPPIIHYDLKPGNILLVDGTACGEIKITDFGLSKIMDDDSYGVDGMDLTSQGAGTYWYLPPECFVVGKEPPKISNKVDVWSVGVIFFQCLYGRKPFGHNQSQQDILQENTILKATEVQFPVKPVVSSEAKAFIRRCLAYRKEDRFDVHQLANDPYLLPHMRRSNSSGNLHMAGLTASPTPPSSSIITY

SMILES | effect on | method | tested at | remaining binding [%]
CN(CCCC(F)(F)F)c1nccc(-c2cnn3ncccc23)n1 | binding |  | 1 µM | 100
CNC(=O)[C@@H]1CC[C@@H](n2c(-c3ccc4cnccc4c3)nc3ccc(C(=O)NCc4cccc(C(N)=O)c4)cc32)C1 | binding | competition with immobilised ligand | 1 µM | 97
CCC(=O)N[C@@H]1CC[C@H](C(=O)N(C)c2ccc(-c3nc4ccccc4o3)cc2)C1 | cell-free assay | competition with immobilised ligand | 1 µM | 100
CN(C)c1nccc(-c2cnn3ncccc23)n1 | binding |  | 1 µM | 92
Cc1c[nH]c2nccc(Oc3c(F)cc(Nc4cc(Cl)nc(N)n4)cc3F)c12 | cell-free assay | competition with immobilised ligand | 0.1 µM | 100
O=C(NCCCN1CCOCC1)c1ccc(Nc2ncc(Cl)c(-c3ccc(Cl)s3)n2)cc1 | binding | competition with immobilised ligand | 1 µM | 75
N[C@@H]1CCN(c2nccc(-c3cnn4ncccc34)n2)C1 | binding |  | 1 µM | 39
O=C(Nc1c[nH]nc1C(=O)NC1CCNCC1)c1cc(F)cc(F)c1 | binding | competition with immobilised ligand | 1 µM | 100
O=S(=O)(NC1CCC(c2cc(F)ccc2F)(S(=O)(=O)c2ccc(Cl)cc2)CC1)C(F)(F)F (centres unmarked) | cell-free assay | competition with immobilised ligand | 1 µM | 100
Nc1ncc2c(n1)-c1c([nH]c3ccc(C#CC4CC4)cc13)CCCC2 | binding | competition with immobilised ligand | 1 µM | 87
O=C(NCCCN1CCOCC1)c1ccc(Nc2nccc(-c3cc4ccccc4s3)n2)cc1 | binding | competition with immobilised ligand | 1 µM | 63
COc1cnc(Nc2cccc(S(N)(=O)=O)c2)nc1N1CCN(c2ccccc2)CC1 | binding | competition with immobilised ligand | 1 µM | 80
COc1ccnn2ncc(-c3ccnc(N(C)C)n3)c12 | binding |  | 1 µM | 100
O=C(c1ccc(Nc2ncc(Cl)c(-c3ccc(Cl)s3)n2)cc1)N1CCC(N2CCCC2)CC1 | binding | competition with immobilised ligand | 1 µM | 32
O=C(Nc1ccc(Oc2ccc(F)cc2)cc1)N1CCc2ncccc2[C@H]1c1ccc(F)cc1 | cell-free assay | competition with immobilised ligand | 1 µM | 100
CN(C)c1nccc(-c2cnc3ncccn23)n1 | binding |  | 1 µM | 81
O=C(Nc1cccnn1)N1CC(C/C=C/c2cncc(Oc3ccc(C(F)(F)F)cn3)n2)C1 | cell-free assay | competition with immobilised ligand | 1 µM | 98
Cc1cnn2ncc(-c3ccnc(N(C)C)n3)c2c1 | binding |  | 1 µM | 75
C=CC(=O)N1CCC(C(=O)NCC(=O)N2CCN(c3nc(-c4cnc(N)nc4C(F)F)nc(N4CCOCC4)n3)CC2)CC1 | binding | competition with immobilised ligand | 1 µM | 99
CN(C)C(=O)Cn1cc(-c2nc([C@@](C)(c3ccc(-c4cnc(N)nc4)cc3)C3CC3)no2)cn1 | cell-free assay | competition with immobilised ligand | 1 µM | 100
